# Assay results reported in paper PMC10073267 (Journal of peptide science : an official publication of the …, 2023).
# Assay: Octanol–water partitioning in the presence of sodium dodecanoate
# Assay type: physicochemical
# Conditions: mean ± SD; octanol–water partitioning with sodium dodecanoate (2.5 equiv); D2O
# Procedure, shortened: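 Test compound dissolved in D2O as 0.02 M stock, mixed with equal volume of octanol, with or without sodium dodecanoate (2.5 equiv), triplicate tubes each. Vortexed 30 s, centrifuged 15 min, ambient ~22 °C. Aqueous-layer NMR integrations pre- and post-wash compared. Partitioning taken as difference between octanol-only and octanol + lipid washes, averaged over three replicates.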
row,Percent in Aqueous Layer,SMILES
1,19.8 ± 0.1%,"CNC(=O)[C@H](CCCNC(=N)N)NC(C)=O [2·H^+, Ac-Arg-NHMe]"
2,30.4 ± 1.5%,"CC(=O)N[C@@H](CCCN=C(N)N)C(N)=O [1·H^+, Ac-Arg-NH2]"
3,18.3 ± 0.7%,"CC(=O)N[C@@H](CCCNC(=N)N)C(=O)N(C)C [3·H^+, Ac-Arg-NMe2]"
4,12.7 ± 1.6%,"CC(=O)N(C)C(CCCN=C(N)N)C(=O)N(C)C (stereo not shown) [4·H^+, Ac-(N-Me)Arg-NMe2]"
